# Laboratory results published in PMC11520922 (International Journal of Nanomedicine, 2024).
# “Also recorded” adds a separate entry of the source.
# Experiments:
# [1] = cited from earlier work
# [2] = clinical; cited from earlier work
# [3] = In vivo pharmacokinetic study; parameters: species or system Sprague–Dawley rats
# How it was run: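 Male Sprague–Dawley rats (~300 g) were anaesthetised with Zoletil i.m. at […]. They received test compound in 10% ethanol or as albumin nanoparticles s.c. at 0.33 mg g−1. Blood (400 μL) was drawn from the subclavian vein at 0.08–6 h into heparin tubes. Plasma was spiked with carbamazepine internal standard, deproteinised with methanol, dried and reconstituted in methanol. Analysis was by RP-18 HPLC at 265 nm, and parameters were computed by first-order kinetic modelling.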
# [4] = cited from earlier work; remark: listed apart in the source
# [5] = tested on: Peripheral Blood Mononuclear Cells (PBMCs); assay: Ex vivo peripheral blood mononuclear cells; format: cell-based, male Sprague–Dawley rats; conditions: rat PBMCs
# How it was run: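 PBMCs came from the peripheral blood of male Sprague–Dawley rats. They were isolated by Ficoll–Paque density-gradient centrifugation, collected from the interphase and washed three times in RPMI 1640. Cells were plated at 1×10^6/well in RPMI 1640 with 10% FBS (37 °C, 5% CO2) and incubated overnight with free test compound or albumin-nanoparticle formulation. Viability was then read by the CCK-8 A450 procedure used for HuT-78.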
# [6] = male, Sprague-Dawley, rat, plasma, sc, 0.333 mg
smiles,measurement,setting,value
O=C(/C=C/c1cccc(S(=O)(=O)Nc2ccccc2)c1)NO [Belinostat],log P,[1],1.83
same,pKa,[1],7.87
same,"thrombocytopenia adverse events, Grade 3 to 4",[2],~ 7%
same,"thrombocytopenia adverse events, all grades",[2],~ 16%
same,CL,"[3]; SD rats, subcutaneous, 0.333 mg g^−1, n = 3",5.32 ± 1.53 mL/h
same,AUC(0-t),[3]; [6],62000 ± 28700 ng·h/mL
same,Cmax,[3]; [6],8650 ± 780 ng/mL
same,Tmax,[3]; [6],0.43 ± 0.13 h
same,half-life,[3]; [6],4.66 ± 1.66 h
same,protein binding affinity,[4],92.9–95.8%
same,viability of PBMCs,[5]; concentration 10 μM,decreases
same,viability (survival) of PBMC,[5]; high dose 100 μM,did not survive; also recorded: no survival
